Kir21 inh = inhibitors of mouse Kir2.1 inward-rectifier potassium channel; actives 0.85% (n = 310,000); B-score at 10 µM; HEK293-Kir2.1, FluxOR thallium flux fluorescence; active compounds read low;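 active = fluorescence ratio B-score at or below minus 3 SD of library scores, with starting-brightness B-score within 2 SD, cut at about -4.2 in these data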;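 note: channel flux triggered by added potassium and thallium sulfate stimulus; B-score of peak minus minimum fluorescence over baseline after thallium stimulus; more negative B-score means stronger Kir2.1 block with less thallium influx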
TRPC4 PAM = allosterically enhances the mouse TRPC4 cation channel. Q9QUQ5. HEK293 TRPC4beta/mu-opioid, DAMGO EC20, Fluo-4 Ca2+ flux; active compounds read high. B-score at 10 µM. actives 0.42% (n = 310,000). AID 2227;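 active = B-score of calcium response area above 5 SD of library B-scores, with initial fluorescence ratio within 5 SD of library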
TRPC6 inh = blocks the mouse TRPC6 cation channel | Q61143 | HEK293-TRPC6, membrane potential dye, ACh-evoked depolarization; active compounds read low | B-score at 10 µM | actives 1.1% (n = 310,000);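 active = B-score under library mean minus 3 SD, initial fluorescence not abnormally high, positive integrated signal ratio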;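 note: B-score derived from integrated fluorescence ratio over the kinetic read; more negative B-score means stronger inhibition of depolarization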
TRPC4 inh = blocks the mouse TRPC4 cation channel; HEK293 TRPC4beta/mu-opioid, DAMGO-evoked Fluo4 calcium flux; active compounds read low; actives 0.39% (n = 300,000); B-score at 10 µM; AID 2247; Q9QUQ5;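 active = B-score over 3 SD under the library average, no early fluorescence shift, positive overall ratio signal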
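material = TRPC4beta/mu-opioid receptor HEK293 cell line | probe or stimulus = sequential submaximal and maximal DAMGO stimulation | compound dosing = one concentration per compound | measured by = Fluo4 Ca2+ flux fluorescence | evaluation = integrated fluorescence ratio relative to baseline, converted to per-well B score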
TRPC4 agonist = TRPC4 (mouse) channel activation; HEK293 TRPC4beta/mu-opioid, Fluo4 calcium fluorescence; active compounds read high; AID 2237; actives 0.49% (n = 310,000); Q9QUQ5; B-score at 10 µM;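 active = B-score above 5 SD of library B-scores, and initial fluorescence ratio not above library mean plus 5 SD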;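 note: positive B-score marks a calcium rise read as TRPC4 activation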
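system = HEK293 cells stably co-expressing mouse TRPC4beta and mu-opioid receptor | schedule = Fluo4 dye loading 45 min at room temperature, 110 s recording | measure = B-scored integrated calcium fluorescence ratio | signal = Fluo4 calcium-sensitive dye fluorescence, kinetic, 1 Hz baseline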
TRPC6 act = activators of mouse TRPC6 channel | actives 0.13% (n = 310,000) | HEK293-TRPC6 membrane potential dye fluorescence; active compounds read high | Q61143 | AID 2550 | B-score at 10 µM;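 active = B-score of the integrated fluorescence ratio above library mean plus 3 SD, and starting fluorescence ratio within library mean plus 5 SD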;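 note: higher score means more depolarization so channel activation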
Hits are given with their value; n = inactive; ! = not active in a repeat. An excerpt weighted towards active compounds, which were near 2.9% of everything screened.

SMILES | Kir21 inh | TRPC4 PAM | TRPC6 inh | TRPC4 inh | TRPC4 agonist | TRPC6 act
CCN1CCN(c2c(Cl)cccc2NC(=O)c2cccs2)CC1 | n | 39 | n | n | n | n
C=CCSc1nc(O)c(C2OC(=O)c3c2ccc(OC)c3OC)c(=O)n1-c1ccccc1 (configuration not stated) | n | n | n | n | n | n
Cc1nc(NCC(c2ccccc2)N(C)C)c2c(C)c(C)sc2n1 (configuration not stated) | n | n | n | n | 267 | n
CCOc1ccc(CN2CCNC(=O)C2CC(=O)NCc2ccccn2)cc1 (configuration not stated) | n | n | n | n | n | n
COc1ccccc1-n1cnnc1SCC(=O)N1CCOCC1 | n | n | n | n | n | n
C#Cc1ccc([C@H]2C=C(C(=O)N3CCN(Cc4ccccc4)CC3)O[C@@H](OCc3ccc(CO)cc3)C2)cc1 | n | n | n | n | n | n
Fc1ccc(NC(=S)Nc2ccc(F)c(Cl)c2)cc1Cl | -5.4 | n | n | n | n | n
O=C(CCCc1nc(-c2ccc(Cl)cc2)no1)NC1CCCC1 | -4.32 | n | n | n | n | n
CN(C)CCCN(C(=O)c1ccc(S(=O)(=O)N2CCCCCC2)cc1)c1nc2c(F)cccc2s1 | n | n | n | -6 | 54 | n
Cc1ccc(NCc2nc(SCC(=O)Nc3ccccc3)n[nH]2)cc1 | n | n | n | n | n | n
COc1ccc(C2=C(CN(C)C)C(c3ccccc3)c3ccccc3O2)cc1 (configuration not stated) | -5.2! | n | n | n | n | n
COc1ccc(C(CCNCc2ccc(N(C)C)cc2)c2ccccc2OC)cc1 (configuration not stated) | n | n | n | n | 63 | n
c1ccc(-c2oc3ncnc(NCCCn4ccnc4)c3c2-c2ccccc2)cc1 | n | n | n | n | n | n
COc1ccccc1-c1nnc(NC(=O)OCC(C)C)s1 | n | n | n | n | n | n
CN1CCCC(OC(=O)c2ccc(C#N)cc2)C1 (configuration not stated) | n | n | n | n | n | n
CCOc1ccc(NC(=O)Nc2cc(C(C)C)c(O)cc2C)cc1 | n | n | n | n | n | n
C=CCOc1ccc(C(=O)n2cc(C(=O)OC)c3ccccc32)cc1 | n | n | n | n | n | n
CCOC(=O)c1[nH]nc2c1C(=O)N(CC)C2=O | n | n | n | n | n | n
CCCCN(CC)CCNC(=O)c1cc2c(=O)n(C)c3ccccc3c2n1C | n | 14 | n | n | 67 | n
C[C@H](NC(=O)OC(C)(C)C)c1nnc(SCC(=O)Nc2cccc(Cl)c2)o1 | -4.31 | n | n | n | n | n
COC(=O)CCS(=O)(=O)c1nc(-c2ccccc2)cc(C(F)(F)F)n1 | -4.6 | n | n | n | n | n
CCOC(=O)N1CCN(c2nc(-c3ccc(F)cc3)cs2)CC1 | n | n | n | n | n | n
CC(C)Cn1c(-c2cccs2)nc2ccccc21 | -4.5 | n | n | n | n | n
Cc1cc(Cl)cc2c1NC(=O)[C@]21[C@@H]2C(=O)N(Cc3ccccc3)C(=O)[C@@H]2[C@@H]2CCCN21 | n | n | n | n | 50 | n
COc1ccc(C(=O)NNC(=S)NC(=O)c2ccc(Cl)cc2)cc1 | n | n | n | n | 163 | n
SMILES | Kir21 inh | TRPC4 PAM | TRPC6 inh | TRPC4 inh | TRPC4 agonist | TRPC6 act
CCc1ccc2[nH]c(=O)c(CN(CCN3CCOCC3)C(=O)Nc3ccccc3F)cc2c1 | n | n | n | n | n | n
COc1ccc(-c2nc(-c3cccs3)c(-c3cccs3)[nH]2)cc1O | -5.6 | n | n | n | n | n
CN(C)CCCNC(=O)c1ccccn1 | n | n | n | n | n | n
COc1ccc(CNC(c2ccccc2)c2ccc(Cl)cc2)cc1 (configuration not stated) | n | n | n | n | n | n
CC(=O)c1ccc2c(c1)N(C)c1ccccc1S2 | n | n | n | -6 | n | n
CN(C)C(CNC(=O)c1cccs1)c1cccnc1 (configuration not stated) | n | n | n | n | n | n
CCOc1ccc(C2C3=C(CCCC3=O)OC(N)=C2[N+](=O)[O-])cc1 (configuration not stated) | n | n | n | n | n | n
c1coc(CNc2nc(N3CCCCC3)nc3ccccc23)c1 | -4.6 | n | n | n | n | n

Source: PubChem BioAssay
